In ChEMBL document CHEMBL3425427, “Pyrido[4,3-e][1,2,4]triazolo[4,3-a]pyrazines as Selective, Brain Penetrant Phosphodiesterase 2 (PDE2) Inhibitors” (ACS Med Chem Lett, 2015):
Values after ≈ are worked out from the molar mass of the structure shown.

Legend:
[1] = Unbound fraction in Sprague-Dawley rat brain homogenates at 10 mg/kg, sc after 5 hrs at 37 degC by rapid equilibrium dialysis; type: ADME, organism-based; set-up: dose 10 mg/kg, route subcutaneous; details: brain homogenate
How it was run: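 Unbound fraction measured in rat brain homogenate by rapid equilibrium dialysis, 5 h incubation at 37 °C.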

[2] = Ratio of drug level in brain to plasma of Sprague-Dawley rat at 10 mg/kg, sc after 1 hr; type: ADME, organism-based; set-up: dose 10 mg/kg, route subcutaneous; details: read-out: BPR
How it was run: (§1)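 Fed male Sprague-Dawley rats, n = 2 per time point, given 10 mg/kg s.c. in 20% HPβCD at pH 3.5−4. Brain and plasma levels taken 1 h after dosing; brain-to-plasma ratio computed from these.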

[3] = Drug metabolism in human liver microsomes at 1 uM incubated for 15 mins at 37 degC; type: ADME; details: read-out: Drug metabolism
How it was run: (§2)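 Compound at 1 μM incubated 15 min at 37 °C with human or rat liver microsomes; read-out is percent metabolized.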

[4] = Drug level in Sprague-Dawley rat brain homogenates at 10 mg/kg, sc after 1 hr; type: ADME, organism-based; set-up: dose 10 mg/kg, route subcutaneous; details: read-out: Drug uptake; how it was run: as §1
Rattus norvegicus [5] = experiment: In vivo PDE2 occupancy in Wistar rat assessed as inhibition of specific binding of [3H]-4-((1-(5-butoxypyridin-3-yl)-4-methyl-[1,2,4]triazolo[4,3-a]quinoxalin-8-yl)methyl)morpholine radiotracer at 10 mg/kg, sc and pre-treated with 2.5 mg/kg, sc PDE10 inhibitor MP10; type: functional
[6] = Drug metabolism in rat liver microsomes at 1 uM incubated for 15 mins at 37 degC; type: ADME; details: read-out: Drug metabolism; how it was run: as §2
[7] = Dissociation constant, pKa of the compound; type: physicochemical
[8] = target: T1, cAMP and cAMP-inhibited cGMP 3',5'-cyclic phosphodiesterase 10A (Rattus norvegicus, UniProt Q9QYJ6); experiment: Inhibition of 6-His-tagged rat recombinant PDE10A expressed in Sf9 cells using [3H]cAMP incubated for 60 mins by scintillation proximity assay
T1 sequence (Q9QYJ6 whole entry): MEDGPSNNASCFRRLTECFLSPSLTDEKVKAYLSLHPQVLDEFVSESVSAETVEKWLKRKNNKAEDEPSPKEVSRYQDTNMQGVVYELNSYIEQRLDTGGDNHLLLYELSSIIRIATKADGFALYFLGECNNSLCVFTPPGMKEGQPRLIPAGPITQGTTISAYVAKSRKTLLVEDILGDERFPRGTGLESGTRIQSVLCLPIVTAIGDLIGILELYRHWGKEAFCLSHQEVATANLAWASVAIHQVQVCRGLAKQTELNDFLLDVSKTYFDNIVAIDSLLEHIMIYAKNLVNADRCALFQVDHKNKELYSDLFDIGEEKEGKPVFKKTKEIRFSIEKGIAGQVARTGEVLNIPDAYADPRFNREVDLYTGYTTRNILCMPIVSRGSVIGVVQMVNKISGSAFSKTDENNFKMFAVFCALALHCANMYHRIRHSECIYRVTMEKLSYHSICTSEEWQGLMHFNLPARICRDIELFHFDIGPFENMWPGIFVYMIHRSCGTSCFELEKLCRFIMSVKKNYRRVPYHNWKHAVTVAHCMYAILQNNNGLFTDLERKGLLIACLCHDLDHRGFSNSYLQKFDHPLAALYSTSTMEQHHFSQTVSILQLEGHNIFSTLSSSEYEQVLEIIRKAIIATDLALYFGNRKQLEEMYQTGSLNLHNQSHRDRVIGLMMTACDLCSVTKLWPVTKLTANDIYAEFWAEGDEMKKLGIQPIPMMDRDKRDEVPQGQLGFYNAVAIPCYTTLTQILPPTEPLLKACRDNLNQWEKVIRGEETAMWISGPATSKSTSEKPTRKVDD

[9] = Apparent volume of distribution in Sprague-Dawley rat at 2.5 mg/kg, iv; type: ADME, organism-based; set-up: dose 2.5 mg/kg, route intravenous; details: in vivo, read-out: Vz
How it was run: (§3)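 Male Sprague-Dawley rats, fed; n = 3 per time point. Dosed 2.5 mg/kg i.v. or 10 mg/kg p.o.; plasma PK parameters derived from both routes.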

[10] = Volume of distribution at steady state in Sprague-Dawley rat at 2.5 mg/kg, iv; type: ADME, organism-based; set-up: dose 2.5 mg/kg, route intravenous; details: in vivo, read-out: Vdss; how it was run: as §3
Phosphodiesterase 6 = experiment: Inhibition of human PDE6AB by scintillation proximity assay; type: protein assay
[11] = Oral bioavailability in Sprague-Dawley rat at 10 mg/kg; type: ADME, organism-based; details: in vivo; how it was run: as §3
CYP3A4 = CYP3A4 (Homo sapiens, UniProt P08684); experiment: Inhibition of CYP3A4 (unknown origin) at 5 uM; type: ADME
Sequence of CYP3A4 (P08684 whole entry): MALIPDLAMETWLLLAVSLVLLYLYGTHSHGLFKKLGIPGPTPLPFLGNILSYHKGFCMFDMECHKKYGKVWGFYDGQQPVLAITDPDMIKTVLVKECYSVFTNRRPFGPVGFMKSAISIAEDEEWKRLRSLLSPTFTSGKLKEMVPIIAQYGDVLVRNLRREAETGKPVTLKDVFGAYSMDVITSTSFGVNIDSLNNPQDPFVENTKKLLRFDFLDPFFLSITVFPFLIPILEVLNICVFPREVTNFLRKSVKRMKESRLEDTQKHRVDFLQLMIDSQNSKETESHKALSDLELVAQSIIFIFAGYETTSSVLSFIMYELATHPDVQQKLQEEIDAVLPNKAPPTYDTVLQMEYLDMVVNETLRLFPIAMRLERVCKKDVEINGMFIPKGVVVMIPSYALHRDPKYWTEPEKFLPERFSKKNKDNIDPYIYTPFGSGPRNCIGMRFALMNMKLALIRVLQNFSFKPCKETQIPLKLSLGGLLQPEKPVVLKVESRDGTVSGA

[12] = target: cGMP-inhibited 3',5'-cyclic phosphodiesterase 3B (Homo sapiens, UniProt Q13370); experiment: Inhibition of human PDE3B by scintillation proximity assay
Sequence of cGMP-inhibited 3',5'-cyclic phosphodiesterase 3B (Q13370 whole entry): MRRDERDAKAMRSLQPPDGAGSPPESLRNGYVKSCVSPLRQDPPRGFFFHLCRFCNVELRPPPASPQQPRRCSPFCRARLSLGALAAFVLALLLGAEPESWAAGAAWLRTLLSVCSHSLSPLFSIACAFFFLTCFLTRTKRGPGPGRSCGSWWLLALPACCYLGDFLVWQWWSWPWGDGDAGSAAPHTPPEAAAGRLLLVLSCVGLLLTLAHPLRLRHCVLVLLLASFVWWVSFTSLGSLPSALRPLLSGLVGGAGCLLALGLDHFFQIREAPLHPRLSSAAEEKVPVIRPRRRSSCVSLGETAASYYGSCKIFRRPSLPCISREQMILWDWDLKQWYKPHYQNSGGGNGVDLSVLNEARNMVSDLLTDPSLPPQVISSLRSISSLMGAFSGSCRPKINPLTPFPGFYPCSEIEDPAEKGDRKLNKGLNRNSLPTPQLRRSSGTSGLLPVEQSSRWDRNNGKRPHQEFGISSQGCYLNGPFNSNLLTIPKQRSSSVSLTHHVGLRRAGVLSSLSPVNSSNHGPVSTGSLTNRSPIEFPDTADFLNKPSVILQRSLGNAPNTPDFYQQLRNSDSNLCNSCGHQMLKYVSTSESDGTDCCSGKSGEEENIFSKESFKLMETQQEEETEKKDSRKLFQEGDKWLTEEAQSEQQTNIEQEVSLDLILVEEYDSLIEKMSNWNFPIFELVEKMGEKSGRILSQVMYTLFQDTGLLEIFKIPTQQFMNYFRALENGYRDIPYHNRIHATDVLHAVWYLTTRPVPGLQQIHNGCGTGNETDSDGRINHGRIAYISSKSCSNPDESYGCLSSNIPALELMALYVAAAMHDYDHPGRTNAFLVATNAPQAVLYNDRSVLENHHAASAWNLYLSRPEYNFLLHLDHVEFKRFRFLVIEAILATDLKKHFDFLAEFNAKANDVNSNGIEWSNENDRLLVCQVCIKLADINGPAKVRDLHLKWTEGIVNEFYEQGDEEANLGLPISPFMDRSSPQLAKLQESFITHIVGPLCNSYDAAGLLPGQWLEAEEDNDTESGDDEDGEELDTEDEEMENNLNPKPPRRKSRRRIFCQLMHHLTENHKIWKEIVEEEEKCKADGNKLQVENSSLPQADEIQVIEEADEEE

[13] = Clearance in Sprague-Dawley rat at 2.5 mg/kg, iv; type: ADME, organism-based; set-up: dose 2.5 mg/kg, route intravenous; details: in vivo; how it was run: as §3
CYP2C19 = CYP2C19 (Homo sapiens, UniProt P33261); experiment: Inhibition of CYP2C19 (unknown origin) at 5 uM; type: ADME
Sequence of CYP2C19 (P33261 whole entry): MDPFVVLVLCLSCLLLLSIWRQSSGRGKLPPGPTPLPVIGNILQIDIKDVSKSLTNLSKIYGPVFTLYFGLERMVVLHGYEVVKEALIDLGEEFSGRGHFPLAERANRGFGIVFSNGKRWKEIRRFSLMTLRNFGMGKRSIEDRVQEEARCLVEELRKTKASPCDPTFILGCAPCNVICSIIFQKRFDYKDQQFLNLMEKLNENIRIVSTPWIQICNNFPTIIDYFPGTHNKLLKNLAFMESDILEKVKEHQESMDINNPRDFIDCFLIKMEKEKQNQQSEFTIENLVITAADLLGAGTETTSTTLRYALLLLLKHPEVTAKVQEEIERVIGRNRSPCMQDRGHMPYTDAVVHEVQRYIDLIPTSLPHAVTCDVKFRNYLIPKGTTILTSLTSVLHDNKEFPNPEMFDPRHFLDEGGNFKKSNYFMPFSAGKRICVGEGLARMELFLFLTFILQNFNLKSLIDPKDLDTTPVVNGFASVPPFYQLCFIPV

[14] = Initial plasma concentration in Sprague-Dawley rat at 2.5 mg/kg, iv; type: ADME, organism-based; set-up: dose 2.5 mg/kg, route intravenous; how it was run: as §3
[15] = target: cGMP-specific 3',5'-cyclic phosphodiesterase (Homo sapiens, UniProt O76074); experiment: Inhibition of 6-His-tagged human recombinant PDE5A3 expressed in Sf9 cells by scintillation proximity assay
[16] = AUC (0 to infinity) in Sprague-Dawley rat at 10 mg/kg, po; type: ADME, organism-based; set-up: time infinity, dose 10 mg/kg, route oral; details: plasma
[17] = Drug formulatability in 20% HPbetaCD at pH >3.5 buffer; type: physicochemical; details: 20% HPbetaCD in buffer at pH >3.5; read-out: Activity
[18] = target: High affinity cGMP-specific 3',5'-cyclic phosphodiesterase 9A (Homo sapiens, UniProt O76083); experiment: Inhibition of 6-His-tagged human recombinant PDE9A1 expressed in Sf9 cells by scintillation proximity assay
Rattus norvegicus [19] = experiment: In vivo PDE2 occupancy in Wistar rat assessed as inhibition of specific binding of [3H]-4-((1-(5-butoxypyridin-3-yl)-4-methyl-[1,2,4]triazolo[4,3-a]quinoxalin-8-yl)methyl)morpholine radiotracer and pre-treated with 2.5 mg/kg, sc PDE10 inhibitor MP10
[20] = Kinetic solubility in pH 7.4 buffer incubated for 4 hrs; type: physicochemical; details: read-out: Kinetic_solubility
[21] = AUC (0 to infinity) in Sprague-Dawley rat at 2.5 mg/kg, iv; type: ADME, organism-based; set-up: dose 2.5 mg/kg, route intravenous, time infinity; details: plasma
[22] = Cmax in Sprague-Dawley rat at 10 mg/kg, po; type: ADME, organism-based; set-up: dose 10 mg/kg, route oral; details: in vivo; how it was run: as §3
[23] = target: 3',5'-cyclic-AMP phosphodiesterase 4D (Homo sapiens, UniProt Q08499); experiment: Inhibition of 6-His-tagged human recombinant PDE4D3 expressed in Sf9 cells by scintillation proximity assay
Salmonella typhimurium = experiment: Genotoxicity in Salmonella typhimurium at 125 ug/ml by AMES-2 test; type: toxicity, organism-based; details: salmonella enterica subsp. enterica serovar typhimurium
How it was run: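 Colorimetric AMESII bacterial mutagenicity kit, adapted; compound tested at 125 μg/mL.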

[24] = Tmax in Sprague-Dawley rat at 10 mg/kg, po; type: ADME, organism-based; set-up: dose 10 mg/kg, route oral; details: in vivo; how it was run: as §3
[25] = target: Dual specificity calcium/calmodulin-dependent 3',5'-cyclic nucleotide phosphodiesterase 1A (Homo sapiens, UniProt P54750); experiment: Inhibition of human PDE1A by scintillation proximity assay
Sequence of Dual specificity calcium/calmodulin-dependent 3',5'-cyclic nucleotide phosphodiesterase 1A (P54750 whole entry): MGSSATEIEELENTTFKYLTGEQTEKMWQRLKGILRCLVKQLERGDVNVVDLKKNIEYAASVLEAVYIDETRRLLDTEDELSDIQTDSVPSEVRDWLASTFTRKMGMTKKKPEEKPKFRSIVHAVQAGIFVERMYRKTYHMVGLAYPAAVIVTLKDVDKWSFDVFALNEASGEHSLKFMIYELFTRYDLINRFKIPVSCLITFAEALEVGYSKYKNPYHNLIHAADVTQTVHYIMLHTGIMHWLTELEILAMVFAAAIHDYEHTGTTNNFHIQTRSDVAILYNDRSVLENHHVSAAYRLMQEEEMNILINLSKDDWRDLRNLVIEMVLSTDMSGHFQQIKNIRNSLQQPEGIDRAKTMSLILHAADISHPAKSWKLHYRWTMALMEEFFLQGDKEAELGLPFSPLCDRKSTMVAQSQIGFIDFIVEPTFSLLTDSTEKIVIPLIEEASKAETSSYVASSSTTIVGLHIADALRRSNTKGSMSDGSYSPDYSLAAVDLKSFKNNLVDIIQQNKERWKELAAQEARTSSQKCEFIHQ

[26] = Solubility in pH 7.4 buffer; type: physicochemical
[27] = Half life in Sprague-Dawley rat at 10 mg/kg, po; type: ADME, organism-based; set-up: dose 10 mg/kg, route oral; details: in vivo; how it was run: as §3
[28] = target: Dual 3',5'-cyclic-AMP and -GMP phosphodiesterase 11A (Homo sapiens, UniProt Q9HCR9); experiment: Inhibition of full length human PDE11A4 expressed in HEK cells by scintillation proximity assay; set-up: species or system HEK293
Sequence of Dual 3',5'-cyclic-AMP and -GMP phosphodiesterase 11A (Q9HCR9 whole entry): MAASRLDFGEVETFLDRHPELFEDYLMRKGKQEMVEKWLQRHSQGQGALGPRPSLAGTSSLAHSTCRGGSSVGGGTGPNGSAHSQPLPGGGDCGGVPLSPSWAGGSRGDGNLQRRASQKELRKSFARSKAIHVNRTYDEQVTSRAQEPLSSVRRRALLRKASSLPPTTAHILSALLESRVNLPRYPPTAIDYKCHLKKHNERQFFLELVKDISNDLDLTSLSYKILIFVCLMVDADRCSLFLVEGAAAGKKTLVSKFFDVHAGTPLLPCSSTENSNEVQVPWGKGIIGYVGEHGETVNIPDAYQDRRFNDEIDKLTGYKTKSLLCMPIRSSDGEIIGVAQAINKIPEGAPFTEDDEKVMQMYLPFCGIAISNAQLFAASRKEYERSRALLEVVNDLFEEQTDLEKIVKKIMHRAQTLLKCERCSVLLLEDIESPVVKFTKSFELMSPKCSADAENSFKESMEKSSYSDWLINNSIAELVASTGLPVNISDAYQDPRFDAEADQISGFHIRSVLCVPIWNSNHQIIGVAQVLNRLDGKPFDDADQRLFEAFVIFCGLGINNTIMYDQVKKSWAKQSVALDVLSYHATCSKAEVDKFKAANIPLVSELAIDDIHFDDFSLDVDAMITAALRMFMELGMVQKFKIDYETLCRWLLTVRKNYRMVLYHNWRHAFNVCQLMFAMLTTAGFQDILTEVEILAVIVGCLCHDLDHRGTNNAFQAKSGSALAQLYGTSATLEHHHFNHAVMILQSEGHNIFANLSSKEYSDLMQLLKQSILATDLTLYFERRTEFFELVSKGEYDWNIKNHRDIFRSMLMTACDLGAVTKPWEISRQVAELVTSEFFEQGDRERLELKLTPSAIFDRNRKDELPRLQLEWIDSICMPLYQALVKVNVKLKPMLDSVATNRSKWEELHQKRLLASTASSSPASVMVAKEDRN

CYP2D6 = CYP2D6 (Homo sapiens, UniProt P10635); experiment: Inhibition of CYP2D6 (unknown origin) at 5 uM; type: ADME
Sequence of CYP2D6 (P10635 whole entry): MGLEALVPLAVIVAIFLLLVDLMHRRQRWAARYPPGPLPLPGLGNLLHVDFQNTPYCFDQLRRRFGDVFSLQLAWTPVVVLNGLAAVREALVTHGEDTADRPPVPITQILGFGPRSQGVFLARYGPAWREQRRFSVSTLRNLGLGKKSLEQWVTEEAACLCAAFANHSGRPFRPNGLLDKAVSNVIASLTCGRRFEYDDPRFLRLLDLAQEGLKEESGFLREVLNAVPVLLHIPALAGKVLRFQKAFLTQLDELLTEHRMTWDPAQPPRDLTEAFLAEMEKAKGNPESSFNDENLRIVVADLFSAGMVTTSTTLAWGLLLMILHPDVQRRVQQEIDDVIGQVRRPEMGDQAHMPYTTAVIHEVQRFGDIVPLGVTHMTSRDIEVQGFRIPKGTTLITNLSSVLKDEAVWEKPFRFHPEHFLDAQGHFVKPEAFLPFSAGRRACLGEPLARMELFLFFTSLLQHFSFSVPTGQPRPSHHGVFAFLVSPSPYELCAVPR

CYP1A2 = target: T2, CYP1A2 (Homo sapiens, UniProt P05177); experiment: Inhibition of CYP1A2 (unknown origin) at 5 uM; type: ADME
T2 sequence (P05177 whole entry): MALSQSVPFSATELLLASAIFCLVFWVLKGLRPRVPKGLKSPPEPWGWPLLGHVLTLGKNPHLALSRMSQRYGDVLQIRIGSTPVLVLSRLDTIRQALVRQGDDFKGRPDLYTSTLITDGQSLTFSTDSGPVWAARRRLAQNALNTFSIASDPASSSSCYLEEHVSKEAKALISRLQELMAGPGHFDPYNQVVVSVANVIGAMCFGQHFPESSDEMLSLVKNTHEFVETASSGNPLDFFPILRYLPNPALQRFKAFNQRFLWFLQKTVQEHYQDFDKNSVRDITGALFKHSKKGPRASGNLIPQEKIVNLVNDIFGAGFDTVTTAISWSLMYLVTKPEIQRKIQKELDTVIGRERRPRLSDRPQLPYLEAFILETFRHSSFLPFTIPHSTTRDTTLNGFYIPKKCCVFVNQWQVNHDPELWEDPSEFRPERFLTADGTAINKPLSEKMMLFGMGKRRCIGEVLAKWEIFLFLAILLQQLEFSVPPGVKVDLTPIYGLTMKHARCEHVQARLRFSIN

CYP2C9 = CYP2C9 (Homo sapiens, UniProt P11712); experiment: Inhibition of CYP2C9 (unknown origin) at 5 uM; type: ADME
Sequence of CYP2C9 (P11712 whole entry): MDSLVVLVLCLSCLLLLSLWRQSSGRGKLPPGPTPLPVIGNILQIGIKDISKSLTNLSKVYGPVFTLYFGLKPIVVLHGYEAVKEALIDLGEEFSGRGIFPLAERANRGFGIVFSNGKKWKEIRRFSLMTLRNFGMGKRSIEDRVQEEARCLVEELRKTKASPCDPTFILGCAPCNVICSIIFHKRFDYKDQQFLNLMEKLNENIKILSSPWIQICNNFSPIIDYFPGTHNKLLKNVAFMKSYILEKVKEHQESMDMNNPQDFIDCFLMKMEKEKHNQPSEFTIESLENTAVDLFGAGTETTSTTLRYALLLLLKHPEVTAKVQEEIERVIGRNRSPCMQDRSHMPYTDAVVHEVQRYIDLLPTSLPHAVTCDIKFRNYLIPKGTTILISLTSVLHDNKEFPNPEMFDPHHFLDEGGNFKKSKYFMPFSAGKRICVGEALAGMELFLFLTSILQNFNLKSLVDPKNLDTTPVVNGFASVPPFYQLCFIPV

[29] = Dissociation constant, pKa of the compound at 25 degC by potentiometric titration method; type: physicochemical
[30] = Solubility in pH 3.9 buffer with 20% HPbetaCD; type: physicochemical
[31] = Half life in Sprague-Dawley rat at 2.5 mg/kg, iv; type: ADME, organism-based; set-up: dose 2.5 mg/kg, route intravenous; details: in vivo; how it was run: as §3
[32] = target: High affinity 3',5'-cyclic-AMP phosphodiesterase 7A (Homo sapiens, UniProt Q13946); experiment: Inhibition of 6-His-tagged human recombinant PDE7A1 expressed in Sf9 cells by scintillation proximity assay
Sequence of High affinity 3',5'-cyclic-AMP phosphodiesterase 7A (Q13946 whole entry): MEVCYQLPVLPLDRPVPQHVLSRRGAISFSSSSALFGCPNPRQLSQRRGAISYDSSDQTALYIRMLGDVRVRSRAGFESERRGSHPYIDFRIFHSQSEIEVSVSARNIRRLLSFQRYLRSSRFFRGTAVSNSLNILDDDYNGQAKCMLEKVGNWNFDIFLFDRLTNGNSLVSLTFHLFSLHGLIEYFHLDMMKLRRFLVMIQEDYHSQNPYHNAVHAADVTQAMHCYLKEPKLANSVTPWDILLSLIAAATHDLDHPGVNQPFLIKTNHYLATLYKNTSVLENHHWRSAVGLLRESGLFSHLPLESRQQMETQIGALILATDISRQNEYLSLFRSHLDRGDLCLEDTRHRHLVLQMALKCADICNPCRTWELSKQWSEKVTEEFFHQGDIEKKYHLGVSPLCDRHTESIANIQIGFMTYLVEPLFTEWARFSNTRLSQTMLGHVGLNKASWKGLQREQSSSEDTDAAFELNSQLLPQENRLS

SMILES: CCCCOc1cncc(-c2nnc3c(C)nc4ccncc4n23)c1
- fraction unbound at 5 h [1]: > 0.3
- Kp at 1 h [2]: 0.61
- metabolised at 0.25 h, 1 µM [3]: 6%
- concentration at 1 h [4]: 789 ng/g
- Occ (Rattus norvegicus [5]): 23%
- metabolised at 0.25 h, 1 µM [6]: 46%

SMILES: Cc1nc2cccnc2n2c(-c3ccccc3Cl)nnc12
- pKa [7]: 1

SMILES: Cc1nc2ccncc2n2c(-c3cc(COC(C)C)ccc3Cl)nnc12
- IC50 [8]: 6.03 µM
- metabolised at 0.25 h, 1 µM [3]: 57%
- metabolised at 0.25 h, 1 µM [6]: 98%

SMILES: Cc1nc2ccncc2n2c(-c3cc(N4CCOCC4)ccc3Cl)nnc12
- IC50 [8]: > 10 µM
- metabolised at 0.25 h, 1 µM [3]: 14%
- metabolised at 0.25 h, 1 µM [6]: 53%

SMILES: Cc1nc2ccncc2n2c(-c3ccccc3Cl)nnc12
- Vd [9]: 1.61 L/kg
- Vd [10]: 1.02 L/kg
- IC50 (Phosphodiesterase 6): > 10 µM
- fraction unbound at 5 h [1]: > 0.3
- bioavailability [11]: 100%
- inhibition at 5 µM (CYP3A4): < 50%
- IC50 [12]: > 10 µM
- clearance [13]: 2.32 L/h/kg
- inhibition at 5 µM (CYP2C19): < 50%
- C0 [14]: 3.02 µg/mL
- IC50 [15]: > 10 µM
- AUC(0-inf) [16]: 4.23 µg·h/mL
- Kp at 1 h [2]: 0.65
- solubility [17]: 4 mg/mL (≈ 13.5 mM)
- IC50 [18]: > 10 µM
- ED50 (Rattus norvegicus [19]): 21 mg/kg
- solubility kinetic at 4 h [20]: > 1000 µM
- AUC(0-inf) [21]: 1.04 µg·h/mL
- Cmax [22]: 0.997 µg/mL
- IC50 [23]: 5.89 µM
- Activity (Salmonella typhimurium): Non-toxic
- Tmax [24]: 1.17 h
- IC50 [25]: > 10 µM
- solubility [26]: > 1000 µM
- half-life [27]: 2.36 h
- IC50 [28]: 6.92 µM
- metabolised at 0.25 h, 1 µM [3]: 7%
- concentration at 1 h [4]: 2730 ng/g
- inhibition at 5 µM (CYP2D6): < 50%
- inhibition at 5 µM (CYP1A2): < 50%
- inhibition at 5 µM (CYP2C9): < 50%
- pKa [29]: 2.7
- metabolised at 0.25 h, 1 µM [6]: 13%
- solubility [30]: 4 mg/mL (≈ 13.5 mM)
- half-life [31]: 0.47 h
- pKa [7]: 2.7
- IC50 [32]: > 10 µM
